The values below come from ChEMBL document CHEMBL1148516, “Design and evaluation of new antipsoriatic antedrug candidates having 16-en-22-oxa-vitamin D3 structures” (Bioorg Med Chem Lett, 2006).

One data set has as its system Keratinocyte. Briefly: Antiproliferative activity against human keratinocyte assessed as inhibition of [3H]TdR uptake. The data set is classed as functional, cell-based.
The nature of data set [1]: Clearance in rat at 1000 ug/kg, iv. It counts as ADME, organism-based. The note with it: in vivo, 1 mg/kg. In a few lines: (§1)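 Rats were dosed intravenously at 10 µg/kg or 1000 µg/kg. Total clearance (mL/h/kg) is the mean of 3–4 rats.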
The species entered for another data set is Homo sapiens. Nature of the data set: Clearance in human liver S9 fraction. The data set is classed as ADME. In a few lines:
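Compound was incubated with human liver S9 in the presence of NADPH. The elimination rate was taken from the time course of compound concentration in the reaction mixture. Clearance is given as mL/min/mg S9 protein, mean of two experiments.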

For data set [2], the target named is T1, Vitamin D3 receptor (Gallus gallus) (UniProt O42392).
T1 sequence (whole entry): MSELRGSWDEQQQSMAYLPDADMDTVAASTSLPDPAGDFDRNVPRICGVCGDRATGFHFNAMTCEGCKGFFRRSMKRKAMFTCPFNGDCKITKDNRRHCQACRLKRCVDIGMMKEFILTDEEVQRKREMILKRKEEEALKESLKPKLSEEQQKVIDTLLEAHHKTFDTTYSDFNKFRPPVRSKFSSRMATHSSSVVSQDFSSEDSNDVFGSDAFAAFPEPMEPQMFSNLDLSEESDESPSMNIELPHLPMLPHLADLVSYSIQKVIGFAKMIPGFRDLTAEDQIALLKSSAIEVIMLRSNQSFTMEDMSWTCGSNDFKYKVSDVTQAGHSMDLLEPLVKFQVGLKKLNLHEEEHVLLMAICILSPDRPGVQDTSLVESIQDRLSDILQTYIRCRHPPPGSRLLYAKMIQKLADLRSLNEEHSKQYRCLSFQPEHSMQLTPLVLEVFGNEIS
Briefly: Binding affinity to chick VDR. In a few lines:
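Receptor affinity is expressed as a percentage relative to calcitriol, set at 100%. Each value is the average of duplicate measurements.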

Another data set deals with Mus musculus. Nature of the data set: Calcemic activity in percutaneously dosed mouse relative to control. It counts as functional. In a few lines:
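Mice received a single percutaneous dose of test compound or vehicle, n = 3. Blood ionized Ca (mmol/L) was measured. Activity (%) = (analog Ca − vehicle Ca)/vehicle Ca × 100.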

Data set [3] is described as follows: Clearance in rat at 10 ug/kg, iv. It counts as ADME, organism-based. The note with it: in vivo, 0.01 mg/kg. Put shortly:
as §1

In the case of `C=C1/C(=C\C=C2/CCC[C@]3(C)C([C@H](C)OCC(=O)NCC(F)(F)C(F)(F)F)=CCC23)C[C@@H](O)C[C@@H]1O` (some centres not stated), the IC50 with Keratinocyte turned out to be 0.0019 µM. Besides, the clearance in data set [1] was 131 mL/min/kg. Besides, the CL in the data set listed under Homo sapiens was 278 µL/min/mg. In data set [2], the Activity turned out to be 34.4%. For the same compound, the Blood ionized calcium in the data set with Mus musculus is 1.58 mmol/L.
Regarding `C=C1/C(=C\C=C2/CCC[C@]3(C)C([C@H](C)OCC(=O)OC(C)(CC)CC)=CCC23)C[C@@H](O)C[C@@H]1O` (some centres not stated), the IC50 in the data set with Keratinocyte was found to be 0.0008 µM. The compound also showed a clearance in data set [1] of 94.8 mL/min/kg. In the data set filed under Homo sapiens, the CL was determined as 1421 µL/min/mg. This compound registered an Activity in data set [2] of 45.1%. The Blood ionized calcium in the data set with Mus musculus is 1.57 mmol/L.
Consider `C=C1/C(=C\C=C2/CCC[C@]3(C)C([C@H](C)OCC(=O)O)=CCC23)C[C@@H](O)C[C@@H]1O` (some centres not stated), for which, in the data set with Keratinocyte, the concentration for half-maximal inhibition (IC50) was greater than 1 µM. Moreover, the Activity in data set [2] came to 0.04%. In the data set with Mus musculus, the Blood ionized calcium was 1.38 mmol/L.
Take `C=C1/C(=C\C=C2/CCC[C@]3(C)C([C@H](C)OCC(=O)OC(C)(C)C)=CCC23)C[C@@H](O)C[C@@H]1O` (some centres not stated): the IC50 with Keratinocyte was determined as 0.0089 µM. In data set [2], this compound showed an Activity of 40.1%. Further, in the data set with Mus musculus, the Blood ionized calcium is reported as 1.65 mmol/L.
On to `C=C1/C(=C\C=C2/CCC[C@]3(C)C([C@H](C)OCC(=O)NC(C)(C)C)=CCC23)C[C@@H](O)C[C@@H]1O` (some centres not stated), for which the IC50 in the data set with Keratinocyte was 0.0044 µM. Moreover, the Activity in data set [2] was 22.2%. Besides, the Blood ionized calcium in the data set with Mus musculus is given as 2.16 mmol/L.
In the case of `C=C1/C(=C\C=C2/CCC[C@]3(C)C([C@H](C)OCCC(C)(C)O)=CCC23)CC(O)CC1O` (single isomer, unassigned), the IC50 in the data set on Keratinocyte was 0.0504 µM. The Blood ionized calcium with Mus musculus was 2.16 mmol/L.
On to `C=C1/C(=C\C=C2/CCC[C@]3(C)C([C@H](C)OCC(=O)NCC(C)(C)C)=CCC23)C[C@@H](O)C[C@@H]1O` (some centres not stated), for which the IC50 with Keratinocyte turned out to be 0.0174 µM. Further, the Activity in data set [2] amounted to 18%. Besides, the Blood ionized calcium in the data set with Mus musculus is listed as 1.82 mmol/L.
The like results for `C=C1/C(=C\C=C2/CCC[C@]3(C)C([C@H](C)O)=CCC23)C[C@@H](O)C[C@@H]1O` (some centres not stated) were, in that order, greater than 1 µM, 0.32% and 1.4 mmol/L.
With `C=C1/C(=C\C=C2/CCC[C@@]3(C)C2CC[C@@H]3[C@H](C)OCC(=O)OC(C)(C)C)C[C@@H](O)C[C@@H]1O` (some centres not stated), the IC50 with Keratinocyte worked out at 0.0884 µM. The Blood ionized calcium with Mus musculus is listed as 1.49 mmol/L.
Take `C=C1/C(=C\C=C2/CCC[C@]3(C)[C@@H]([C@H](C)OCCC(C)(C)O)CC[C@@H]23)C[C@@H](O)C[C@@H]1O` [MAXACALCITOL]: the concentration for half-maximal inhibition (IC50) in the data set with Keratinocyte came to 0.0226 µM. Moreover, the clearance in data set [3] was 20.9 mL/min/kg. For the same compound, the CL in the data set listed under Homo sapiens came out at 7 µL/min/mg. The compound further came in with an Activity in data set [2] of 20%. The Blood ionized calcium with Mus musculus is on record as 2.6 mmol/L.
Regarding `C=C1/C(=C\C=C2/CCC[C@]3(C)[C@@H]([C@H](C)CCCC(C)(C)O)CC[C@@H]23)C[C@@H](O)C[C@@H]1O`, in data set [2], the Activity worked out at 100%.
As for `C=C1/C(=C\C=C2/CCC[C@@]3(C)C2CC[C@@H]3[C@H](C)CCC(=O)OC(C)(C)C)C[C@@H](O)C[C@@H]1O` (some centres not stated), the half-maximal inhibitory concentration (IC50) in the data set with Keratinocyte amounted to 0.017 µM. Besides, in the data set on Mus musculus, the Blood ionized calcium is 1.77 mmol/L.

Broadly, the IC50 is the point on the concentration scale where inhibition reaches its midpoint. For orientation: clearance means the volume of plasma or blood freed of the substance per unit of time. The low end stands for inefficient removal, the high end for efficient removal.
